Hits are enriched below; roughly 3.2% of the tested compounds scored in any of these assays.
S100A4 MyoIIA: blocks human S100A4 binding to myosin IIA peptide; P26447; S100A4/TAMRA-MyoIIA peptide fluorescence polarization; inhibition, % at 10.7 µM; 360,000 compounds, 0.14% hits;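 active = mean inhibition of at least 70% across replicates, with every replicate also reaching that level; inconclusive = mean inhibition reaches 70% but some replicates fall short; inactive = mean inhibition below 70%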
Target sequence (P26447 whole entry, looked up): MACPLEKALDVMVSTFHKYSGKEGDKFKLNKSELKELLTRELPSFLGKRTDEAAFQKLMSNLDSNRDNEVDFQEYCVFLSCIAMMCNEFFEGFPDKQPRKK
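Compound dosing: one dose per compound; test system: human S100A4 monomer with TAMRA-labelled myosin IIA peptide; probe or stimulus: TAMRA-labelled myosin IIA heavy-chain peptide probe, 5 nM; medium: HEPES buffer with Ca2+, pH 7.2; schedule: 5 min incubation before reading; benchmarks: neutral control DMSO, positive control TFP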
Ecoli rRNA inh: selective bacterial rRNA inhibition in E. coli; AID 720706; GFP signal change (wild-type ribosome), % (concentration not given with the values); E. coli WT GFP vs humanized-ribosome RFP mutants, fluorescence, 24 h; stronger effect = lower value; DMSO median 0, no signal -100; 350,000 compounds, 1.6% hits;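 active = significant combined selectivity score with lowered wild-type GFP, culture density cut under 30%, mutant RFP and density less affected; inactive = any of these conditions unmet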
Cneo AK release: Cryptococcus neoformans lysis via adenylate kinase release. C. neoformans lysis, adenylate kinase release luminescence, 4 h; normalised: neutral wells 0, clomiphene wells 100. lysis activity, % at 15 µM. 360,000 compounds, 0.2% hits. AID 651654;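 active = mean lysis activity across replicates of at least 80%, whatever share of replicates individually reach that level; inactive = mean lysis activity below 80%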
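read-out = cell lysis signal | test system = log-phase Cryptococcus neoformans yeast cells | input = cells at 5 × 10^6 per mL | medium = fresh YPD growth medium | signal = luminescent adenylate kinase detection reagent | timing = 4 h at 37 °C static, read 1 h later | dosing = single dose | controls = Clomiphene as positive lysis control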
AF4-AF9 inh: blocks AF4 peptide binding to human AF9; AlphaScreen, biotin-AF4 peptide binding to FLAG-AF9; inhibition, % at 10 µM; AID 651704; 350,000 compounds, 0.47% hits;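 active = every replicate reaching a set inhibition limit, whatever the replicate mean, cut at about 25% in these data; inconclusive = mean inhibition reaches that limit but some replicates miss it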
DENV2 CPE: inhibitors of DENV2 cytopathic effect; DENV2-infected cells, cytopathic effect rescue, plate reader; CPE inhibition, % at 9.99 µM; 350,000 compounds, 1.7% hits; AID 651640; in the data active = CPE inhibition above about 20%, passing the limit was not always enough; inconclusive = no clear call, values can overlap the other calls; tested in BHK-21 cells
PfHsp90 yeast 2: reduces growth (ATP signal) of yeast expressing P. falciparum Hsp90. S. cerevisiae expressing PfHsp90, BacTiter-Glo ATP, 48 h; yeast lacking PDR1 and PDR3 efflux regulators. 310,000 compounds, 0.32% hits. inhibition, % at 9.4 µM. AID 504621;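 active = every replicate shows inhibition above about 80%, whatever the replicate mean, limit read from the data; inconclusive = mean inhibition reaches the set limit but some replicate falls short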
Large screens that a line does not name were inactive; ! = not confirmed by another sample.

C[C@@H]1C=C(C(=O)N2CCCCCCC2)O[C@H](OCc2ccc(CO)cc2)C1	none (no result: Ecoli rRNA inh, PfHsp90 yeast 2)
CN(C)c1ccc(/C=N/N2CCN(Cc3ccccc3Cl)CC2)cc1	AF4-AF9 inh 31, DENV2 CPE 55
CCC(=O)N(C)C[C@@H]1Oc2ncc(-c3ccccc3OC)cc2C(=O)N([C@H](C)CO)C[C@H]1C	none (no result: PfHsp90 yeast 2)
COc1ccc(/C=C2\SC(=S)N(C(C(=O)O)c3ccccc3)C2=O)c(OC)c1 (configuration not stated)	none
CCOC(=O)C1CCCN(c2c(N3CCN(C)CC3)c(=O)c2=O)C1 (configuration not stated)	none
Cc1cccc(CN2CCN(C3CN(Cc4cn(Cc5cccc(Cl)c5)nn4)S(=O)(=O)C3)CC2)c1 (configuration not stated)	Ecoli rRNA inh -36 (no result: Cneo AK release, PfHsp90 yeast 2)
CCS(=O)(=O)Nc1ccc2c(c1)C(=O)N(C)C[C@@H](OC)[C@@H](C)CN(C(=O)CN(C)C)[C@@H](C)CO2	none (no result: PfHsp90 yeast 2)
Cc1ccc(NC(=S)Nc2ccc3cn[nH]c3c2)cc1C	none (no result: S100A4 MyoIIA, Ecoli rRNA inh, Cneo AK release, AF4-AF9 inh, DENV2 CPE)
COc1ccc(C(=O)N(Cc2ccccc2)c2cccc(C)c2)cc1	none
COc1ccc(NC(=O)N(C)C[C@H]2OCCCC[C@@H](C)Oc3ccc(NC(=O)CCCN(C)C)cc3C(=O)N([C@@H](C)CO)C[C@@H]2C)cc1	none (no result: PfHsp90 yeast 2)
C[C@H](CO)N1C[C@H](C)[C@@H](CN(C)C(=O)c2ccccc2)Oc2cc(C3=CCCC3)ccc2S1(=O)=O	none (no result: PfHsp90 yeast 2)
CCN(CC)c1ccc(N=C2C=CC(=O)C=C2NC(C)=O)cc1	S100A4 MyoIIA 127.1 (no result: PfHsp90 yeast 2)
C[C@@H]1CN([C@H](C)CO)C(=O)Cc2cc(N(C)C)ccc2O[C@H]1CN(C)S(=O)(=O)c1ccccc1	none (no result: PfHsp90 yeast 2)
CCO[C@H]1OC(C(=O)N2CCN(Cc3ccccc3)CC2)=C[C@@H](c2ccc(C(F)(F)F)cc2)[C@@H]1CCCO	none
COc1ccc([N+](=O)[O-])c(S(=O)(=O)c2ccc(Cl)cc2)n1	PfHsp90 yeast 2 109.0
O=C(C1CCN(c2nnc(-n3cccc3)s2)CC1)N1CCCCC1	none
CC(C)CCN1C(Nc2ccccc2)=NC[C@@H]1CC(C)C	none
Oc1cccc2ccc(/C=C/c3ccccc3Cl)nc12	PfHsp90 yeast 2 100
C[C@@H]1CN([C@@H](C)CO)C(=O)c2cc(NC(=O)CCC(F)(F)F)ccc2O[C@@H](C)CCCCO[C@H]1CN(C)C(=O)Nc1cccc2ccccc12	DENV2 CPE 26 (no result: S100A4 MyoIIA, AF4-AF9 inh, PfHsp90 yeast 2)
C=CCOc1ccccc1OCC(O)CNC(C)C (configuration not stated)	DENV2 CPE 40 (no result: Ecoli rRNA inh)
CCN(CC)c1ccc(/C=N/N2CCN(c3ccccc3OC)CC2)cc1	AF4-AF9 inh 30
COc1ccc(NC2CCCN(Cc3cccc4cnccc34)C2)cc1 (configuration not stated)	AF4-AF9 inh inconclusive
C[C@@H]1CN([C@@H](C)CO)C(=O)Cc2cc(NC(=O)C3CC3)ccc2O[C@@H]1CN(C)Cc1ccc(-c2ccccc2)cc1	DENV2 CPE 31 (no result: PfHsp90 yeast 2)
CC=Cc1ccc2n(c1=O)C[C@@H]1[C@@H](CO)[C@H](C(=O)NCCC)[C@H]2N1CC1CCCC1 (mixture of isomers)	none (no result: PfHsp90 yeast 2)
CNC[C@H]1Oc2ccc(NS(C)(=O)=O)cc2CC(=O)N([C@@H](C)CO)C[C@H]1C	none (no result: PfHsp90 yeast 2)
Cc1ccc(C2CCN(C(=S)NC(C)(C)C)C2)cc1 (configuration not stated)	none (no result: Cneo AK release)
CCCC(=O)Nc1ccc2c(c1)C(=O)N(C)C[C@@H](OC)[C@@H](C)CN(Cc1ccc(-c3ccccn3)cc1)[C@H](C)CO2	DENV2 CPE 27.4 (no result: PfHsp90 yeast 2)
Fc1cccc(-c2cc3nc4c(c(NCc5ccco5)n3n2)CCCC4)c1	Ecoli rRNA inh -32 (no result: DENV2 CPE)
COC(=O)Cc1ccc(OC2(C)CCN(Cc3csc4ccccc34)C2)cc1 (configuration not stated)	DENV2 CPE 26 (no result: PfHsp90 yeast 2)
Cc1cc(N(CCO)CCO)ccc1N=Nc1cc(F)ccc1F	AF4-AF9 inh 35 (no result: PfHsp90 yeast 2)
Cn1c(=O)c2sccc2n2c(CCCC(=O)N3CCN(c4ccccn4)CC3)nnc12	S100A4 MyoIIA 111
C[C@@H]1CN([C@H](C)CO)C(=O)c2cc(-c3cccc(F)c3)cnc2O[C@H]1CN(C)Cc1ccccc1	Cneo AK release 116 (no result: PfHsp90 yeast 2)

Screening data: PubChem BioAssay, Broad Institute
